# Test results as given in ChEMBL document CHEMBL1649120, “Differential effects of inhibiting chitin and 1,3-{beta}-D-glucan synthesis in ras and calcineurin mutants of Aspergillus fumigatus” (2009).
# Activity calls are given as the source filed them. No cut-off for these calls is given here. *1 amine or outer side, *2 acyl side, *3 side chain or, on linkers, in order; H or OH if unused. Where a SMILES comes first, the peptide text is derived from it. Bridges are numbered along the chain shown (N, C = ends). [ ]: non-standard residue; d: D form. The star is where a group is joined. hTyr(3S-OH,4S-OH,3'-OSO3H) = N[C@H](C(=O)O)[C@H](O)[C@@H](O)c1ccc(O)c(OS(=O)(=O)O)c1; pTerphenylCO(4''-OnC5H11) = CCCCCOc1ccc(-c2ccc(-c3ccc(C(=O)*)cc3)cc2)cc1; Orn(4R-OH,5R-OH) = O=C([C@H](C[C@@H](O)[C@@H](O)N[*:3])N[*:1])[*:2]; hTyr(3S-OH,4S-OH) = N[C@H](C(=O)O)[C@H](O)[C@@H](O)c1ccc(O)cc1; Pro(3S-OH,4S-Me) = C[C@H]1CN[C@H](C(=O)O)[C@H]1O; X1 = CCCCCOc1ccc(-c2cc(-c3ccc(C(=O)*)cc3)no2)cc1; Gln(3R-OH) = NC(=O)C[C@@H](O)[C@H](N)C(=O)O; Hyp = O=C(O)[C@@H]1C[C@@H](O)CN1
# Columns and labels:
# [1] = test system: Aspergillus fumigatus; assay: Antifungal activity against cnaA deficient Aspergillus fumigatus Af293 assessed as abnormal hyphal growth by CLSI method; assay type: functional; settings: read-out: MEC
# Summary of the method: (§1)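 MEC by CLSI broth microdilution in RPMI 1640. Conidia were incubated with or without drug for 48 h at 37°C, in triplicate.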
# [2] = test system: Aspergillus fumigatus; assay: Antifungal activity against crzA deficient Aspergillus fumigatus Af293 assessed as abnormal hyphal growth by CLSI method; assay type: functional; settings: read-out: MEC; summary of the method: as §1
# [3] = test system: Aspergillus fumigatus; assay: Antifungal activity against rasA deficient Aspergillus fumigatus H237 assessed as abnormal hyphal growth by CLSI method; assay type: functional; settings: read-out: MEC; summary of the method: as §1
# [4] = test system: Aspergillus fumigatus; assay: Antifungal activity against Aspergillus fumigatus Af293 assessed as abnormal hyphal growth by CLSI method; assay type: functional; settings: read-out: MEC; summary of the method: as §1
# [5] = test system: Aspergillus fumigatus; assay: Antifungal activity against Aspergillus fumigatus Af293 expressing cnaA gene assessed as abnormal hyphal growth by CLSI method; assay type: functional; settings: read-out: MEC; summary of the method: as §1
# [6] = test system: Aspergillus fumigatus; assay: Antifungal activity against Aspergillus fumigatus Af293 expressing crzA gene assessed as abnormal hyphal growth by CLSI method; assay type: functional; settings: read-out: MEC; summary of the method: as §1
# [7] = test system: Aspergillus fumigatus; assay: Antifungal activity against Aspergillus fumigatus H237 assessed as abnormal hyphal growth by CLSI method; assay type: functional; settings: read-out: MEC; summary of the method: as §1
# [8] = test system: Aspergillus fumigatus; assay: Antifungal activity against cnaA deficient Aspergillus fumigatus Af293 assessed as inhibition of hyphal growth at germling stage at 1 ug/ml by CLSI method; assay type: functional, organism-based
# Summary of the method: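 Conidia were grown as for CLSI susceptibility testing in RPMI 1640 with or without echinocandin (1 μg/ml) for 48 h at 37°C. Hyphal morphology was then examined by bright-field microscopy.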
# [9] = test system: Aspergillus fumigatus; assay: Antifungal activity against Aspergillus fumigatus H237 expressing dominant-active rasA gene assessed as abnormal hyphal growth by CLSI method; assay type: functional; settings: read-out: MEC; summary of the method: as §1
# [10] = test system: Aspergillus fumigatus; assay: Antifungal activity against Aspergillus fumigatus H237 expressing rasA gene assessed as abnormal hyphal growth by CLSI method; assay type: functional; settings: read-out: MEC; summary of the method: as §1
SMILES,minimal effective concentration [1] [µg/mL],minimal effective concentration [2] [µg/mL],minimal effective concentration [3] [µg/mL],minimal effective concentration [4] [µg/mL],minimal effective concentration [5] [µg/mL],minimal effective concentration [6] [µg/mL],minimal effective concentration [7] [µg/mL],Activity [8],minimal effective concentration [9] [µg/mL],minimal effective concentration [10] [µg/mL]
"CCCCCOc1ccc(-c2ccc(-c3ccc(C(=O)N[C@H]4C[C@@H](O)[C@@H](O)NC(=O)[C@@H]5[C@@H](O)[C@@H](C)CN5C(=O)[C@H]([C@@H](C)O)NC(=O)[C@H]([C@H](O)[C@@H](O)c5ccc(O)cc5)NC(=O)[C@@H]5C[C@@H](O)CN5C(=O)[C@H]([C@@H](C)O)NC4=O)cc3)cc2)cc1 [ANIDULAFUNGIN] ({pTerphenylCO(4''-OnC5H11)}-[Orn(4R-OH,5R-OH)]T[Hyp][hTyr(3S-OH,4S-OH)]T[Pro(3S-OH,4S-Me)]; lactam 1-C)",0.0039,0.0156,2,0.0625,0.0625,0.125,0.0625,Active,0.0156,0.125
C=CC[C@@H]1/C=C(\C)C[C@H](C)C[C@H](OC)[C@H]2O[C@@](O)(C(=O)C(=O)N3CCCC[C@H]3C(=O)O[C@H](/C(C)=C/[C@@H]3CC[C@@H](O)[C@H](OC)C3)[C@H](C)[C@@H](O)CC1=O)[C@H](C)C[C@@H]2OC [TACROLIMUS ANHYDROUS],> 80,0.01,0.001,0.02,0.02,0.02,0.02,–,0.01,0.02
"CCCCCOc1ccc(-c2cc(-c3ccc(C(=O)N[C@H]4C[C@@H](O)[C@@H](O)NC(=O)[C@@H]5[C@@H](O)[C@@H](C)CN5C(=O)[C@H]([C@H](O)CC(N)=O)NC(=O)[C@H]([C@H](O)[C@@H](O)c5ccc(O)c(OS(=O)(=O)O)c5)NC(=O)[C@@H]5C[C@@H](O)CN5C(=O)[C@H]([C@@H](C)O)NC4=O)cc3)no2)cc1 [MICAFUNGIN] (X1-[Orn(4R-OH,5R-OH)]T[Hyp][hTyr(3S-OH,4S-OH,3'-OSO3H)][Gln(3R-OH)][Pro(3S-OH,4S-Me)]; lactam 1-C)",0.0039,0.0312,> 4,0.125,0.125,0.0625,0.125,Active,0.0156,0.125
